High-throughput results from PubChem.
In the library only some 3.4% were active in any assay of this set; here they are far more common.
TAAR1 antagonist = human TAAR1 antagonism | Q96RJ0 | CHO RD-HGA16 TAAR1, Fluo-8 calcium fluorescence, antagonist | inhibition, % at 3 µM | actives 1.5% (n = 360,000) | AID 624466;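 active = inhibition above a per-plate cutoff, the mean inhibition of test compounds on that plate plus 3 SD, cut at about 49% in these data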;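 note: 0% = DMSO plus EC80 beta-PEA response and 100% = DMSO alone without agonist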
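Test system – hTAAR1-expressing CHO RD-HGA16 cells, Gα16-coupled · Also added – β-PEA at EC80 concentration, post-compound challenge · Compound – 3 µM, single point · Incubation – dye loading 75 min at 37 °C, then 30 min room temperature · Measured by – Fluo-8 intracellular calcium dye fluorescence, real-time kinetic reads · Benchmarks – vehicle and agonist controls · Replicates – singlicate, one well per test compound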
LANA-H2B inh = blocks KSHV LANA binding to histone H2A/H2B; inhibition, % (test concentration not listed); actives 0.6% (n = 320,000); Q9QR71; cell-free LANA-H2A/H2B peptide, fluorescence polarization; AID 2629; in the data active = inhibition mostly above about 10%, no sharp cut-off; inactive = mostly below about 6.7%
GPR7 antagonist = blocks human GPR7 receptor signaling | P48145 | GPR7-expressing cells, fluorescence antagonist assay | inhibition, % at 4.4 µM | actives 1.1% (n = 290,000) | AID 1861; in the data active = inhibition above about 16%, passing the limit was not always enough;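 note: cells stimulated with the agonist NPW; 0% = agonist with vehicle and 100% = vehicle without agonist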
Target sequence (P48145 whole entry, looked up): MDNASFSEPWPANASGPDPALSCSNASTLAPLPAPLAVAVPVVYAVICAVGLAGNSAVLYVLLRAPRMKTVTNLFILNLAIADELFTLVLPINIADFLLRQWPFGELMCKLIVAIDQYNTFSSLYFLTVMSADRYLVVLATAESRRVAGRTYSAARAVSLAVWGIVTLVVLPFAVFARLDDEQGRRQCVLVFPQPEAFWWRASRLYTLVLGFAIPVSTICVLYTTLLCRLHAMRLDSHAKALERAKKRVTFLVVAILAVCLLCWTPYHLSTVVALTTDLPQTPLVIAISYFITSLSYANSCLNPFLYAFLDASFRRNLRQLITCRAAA
TRPN1 ag = zebrafish TRPN1 (NompC) channel agonism; HEK293 zebrafish TRPN1-YFP, Fluo-8 calcium fluorescence; 100% = response to 87 µM carbachol; activation, % at 3 µM; actives 0.18% (n = 220,000);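 active = activation above its plate's cutoff, the mean activation of test wells on that plate plus 3 SD, cut at about 19% in these data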;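 note: 0% = DMSO alone and 100% = 87 µM carbachol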
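Control set: carbachol 87 µM as high control, DMSO as low control; system: HEK293 stable line with zebrafish TRPN1-YFP; read-out: % activation versus carbachol response; detection: intracellular calcium fluorescence with Fluo-8; doses: single test compound dose, 3 µM nominal, 0.3% DMSO; schedule: dye 1 h 37 °C plus 30 min RT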
TRPML3 ag = activates the human TRPML3 channel. activation, % at 3 µM. HEK293 TRPML3-YFP, Fluo-8 calcium fluorescence; 100% = the carbachol control signal. Q8TDD5. actives 0.29% (n = 220,000);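 active = activation above its plate's cutoff, the mean activation of the plate's test wells plus 3 SD, cut at about 12% in these data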;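 note: 0% = DMSO only wells and 100% = carbachol wells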
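Test system – HEK293 line with stable expression of human TRPML3-YFP channel · Control set – carbachol 87 µM final as high control (100%), DMSO as low control (0%) · Signal – Fluo-8 calcium dye fluorescence, ex 470-495, em 515-575 nm · Incubation – 1-h 37 °C dye load, 5-s basal, 120-s post-compound reads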
TAAR1 agonist = human TAAR1 agonism. Q96RJ0. CHO RD-HGA16 TAAR1, Fluo-8 calcium fluorescence; vehicle wells 0%, saturating PEA agonist 100%. activation, % at 3 µM. actives 0.99% (n = 360,000);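 active = activation above the mean activation of all test compounds in the run plus 3 SD, cut at about 38% in these data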
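Test system: RD-HGA16 (CHO) cells co-expressing Gα16 and hTAAR1 / Benchmarks: DMSO vehicle as 0%, PEA at EC100 as 100% / Repeats: no replicates (n 1) / Measure: % activation from peak over basal fluorescence ratio, DMSO-to-PEA scaled / Timing: 17-24 h plating, Fluo-8 75 min 37 °C, 30 min RT / Technique: kinetic Fluo-8 calcium fluorescence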
* marks the source's active call; other numbers are inactive results; . = no result given; ! = a repeat was not active.

SMILES	TAAR1 antagonist	LANA-H2B inh	GPR7 antagonist	TRPN1 ag	TRPML3 ag	TAAR1 agonist
COC(=O)c1cc2c(c3c4cc(C)ccc4n(S(=O)(=O)c4ccc(C)cc4)c13)C(=O)N(Cc1ccccc1OC)C2	-27	.	.	.	.	-1
Cc1nc(-c2ccc(S(=O)(=O)Nc3ccc(Br)cc3F)cc2)co1	3	2	1	.	.	2
O=C(Nc1ccc(C(=O)O)cc1)/C(=C\C=C\c1ccccc1)NC(=O)c1ccccc1Br	59*	2	-7	.	.	2
O=C(CCc1ccccc1Cl)NC1CCCN(c2ccc(C(F)(F)F)cn2)C1 (stereo not given)	-10	4	-9	.	.	0
CC[C@]12c3[nH]c4cc(-c5ccco5)ccc4c3CCN1C(=O)[C@@H](CC(=O)NC(C)(C)C)C[C@@H]2C(=O)N1CCN(C(=O)C2CC2)CC1	-9	.	.	.	.	-1
COc1ccc(CNC(=O)N2[C@H]3CC[C@@H]2C=C(c2ccc(F)cc2OCc2ccccc2)C3)cc1OC	49*	.	.	.	.	8
CCc1ccccc1Nc1nc(N)nc(COC(=O)CCC(=O)c2ccc(F)cc2)n1	.	0	.	.	.	.
O=C(CSc1nncs1)Nc1ccc(N2CCCCC2)cc1	15	3	.	.	.	2
O=C1Oc2ccccc2C(=O)/C1=C/N1CCN(c2ccccc2F)CC1	-21	0	13	-1	0	39*
CC(C)(C)OC(=O)NCCCC[C@@H](C(=O)NCCCCCCCCCCC(=O)N1CCN(C(=O)OC(C)(C)C)CC1)n1cc(CCO)nn1	38	1	.	.	.	14
COc1ccccc1CNc1nc(NCCOc2ccccc2Cl)c2sccc2n1	34	.	.	.	.	3
Cc1ccc(CNC(=O)C2CCC(=O)N(CCc3ccccc3)C2)s1 (stereo not given)	-12	18*	-13	.	.	5
CCC(=O)N1CCC2(CC1)Oc1ccc(Cl)cc1C(=O)C21CC(c2ccccc2)=NO1 (stereo not given)	54*	-4	.	.	.	25
CC(=O)Oc1ccc(/C=N/NC(=O)c2ccc(N(C)S(=O)(=O)c3ccccc3)cc2)cc1	55*	-1	13	.	.	12
Cc1cccc(C)c1NC(=O)C1CCCCN1C (stereo not given)	-17	25*!	-7	2	1	1
CCOC(=O)C1=CCN(S(=O)(=O)c2ccc(Cl)cc2)C1c1cccc(Br)c1 (stereo not given)	19	.	.	.	.	0
O=C1CCCC2=C1[C@@]1(O[C@H]3C=CC=CN23)C(=O)N(c2ccccc2)c2ccccc21	-21	.	.	.	.	1
COC(=O)C1=C(C)N(C)C(=NCc2cccc(C(F)(F)F)c2)NC1c1ccccc1 (stereo not given)	-3	.	.	.	.	8
Cc1cccc(NC(=O)CSc2nc3ccccc3c3nc(CCc4c(C)n[nH]c4C)nn23)c1	51*	-4	-5	0	0	21
N#Cc1c2n(c(=S)n(-c3ccc(OC(F)F)cc3)c1=O)CCCCC2	16	-3	17*	2	1	20
CC(C)N(CCn1c(SCC(=O)Nc2cccnc2Cl)nc2ccccc2c1=O)C(C)C	-13	9.9*	.	.	.	-4
O=C(O)C1CCCCC1C(=O)NCc1ccccc1 (stereo not given)	-11	2	4	1	1	4
CCc1ccc2c(CN(C)Cc3ccc(OC(F)F)c(OC)c3)cc(=O)oc2c1	15	-2	-3	.	.	4
O=C(NN=Cc1ccccc1O)C(=O)Nc1ccc(F)cc1	-2	.	.	.	.	1
CC(OC(=O)c1ccc(O)cc1)C(=O)Nc1ccc(Oc2ccccc2)cc1 (stereo not given)	49*	1	.	.	.	3
COc1ccc(C2C(C(=O)N3CCN(c4ccccn4)CC3)CCC(=O)N2c2ccc(OC)cc2)cc1 (stereo not given)	-7	3	-5	2	1	2
O=C(NCCN1CCN(c2cccc(Cl)c2)CC1)Nc1ccccc1	17	4	8	.	.	16
CC(C)(C)OC(=O)N1CCC[C@@H]1C(=O)N1CCC[C@@H]1C(=O)NCc1ccccc1	6	.	.	.	.	-1
Fc1ccc(NC(=S)NNc2ncc(C(F)(F)F)cc2Cl)c(F)c1	2	-1	20	23*	14*	15
